Measurements from ChEMBL document CHEMBL1154144, “Semisynthesis and antiplasmodial activity of the quinoline alkaloid aurachin E” (J Nat Prod, 2008).
≈ marks a conversion by molar mass, not a printed value. Calls of active or inactive are those of the source. No cut-off for these calls is given here.

Key:
L929 = assay: Cytotoxicity against mouse L929 cells after 5 days by MTT assay; assay type: cell-based; conditions: L929, 120 h
How it was run: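 L929 mouse fibroblasts were exposed to serial compound dilutions, and metabolic activity was read by MTT after 5 days.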

Plasmodium falciparum [1] = assay: Antiplasmodial activity against Plasmodium falciparum D6 clone after 48 hrs; assay type: functional, organism-based; conditions: D6, 48 h
Plasmodium falciparum [2] = assay: Antiplasmodial activity against Plasmodium falciparum W2 after 48 hrs; assay type: functional, organism-based; conditions: W2, 48 h
[3] = Inhibition of respiration in bovine heart submitochondrial particles assessed as NADH oxidation; assay type: functional, Bos taurus
Plasmodium berghei [4] = assay: Antimalarial activity against Plasmodium berghei infected in mice (Mus musculus) at 100 mg/kg; assay type: functional
Plasmodium berghei [5] = assay: Antimalarial activity against Plasmodium berghei infected in mice (Mus musculus)

| Structure (SMILES) | IC50 (L929) | IC50 (Plasmodium falciparum [1]) | IC50 (Plasmodium falciparum [2]) | IC50 [3] | Activity (Plasmodium berghei [4]) | ED90 (Plasmodium berghei [5]) |
| --- | --- | --- | --- | --- | --- | --- |
| C[C@@H]1CC[C@H]2[C@@H](C)C(=O)O[C@@H]3O[C@@]4(C)CC[C@@H]1[C@]32OO4 [ARTEMISININ] | > 40 µg/mL | 0.0011 µg/mL (≈ 0.0039 µM) | 0.00043 µg/mL (≈ 0.00152 µM) | > 8.1 µg/mL |  |  |
| CC(C)=CCC/C(C)=C/CCC(C)(O)C1Cc2c(c(C)[n+]([O-])c3ccccc23)O1 (stereo not drawn) [AURACHIN A] | 1.4 µg/mL (≈ 3.54 µM) | > 12 µg/mL | > 12 µg/mL | 0.028 µg/mL (≈ 0.0708 µM) |  |  |
| CC(C)=CCC/C(C)=C/CC/C(C)=C/Cc1c(O)c(C)[n+]([O-])c2ccccc12 [AURACHIN B] | 3.2 µg/mL (≈ 8.43 µM) | 0.078 µg/mL (≈ 0.206 µM) | 0.036 µg/mL (≈ 0.0949 µM) | 0.014 µg/mL (≈ 0.0369 µM) |  |  |
| CC(C)=CCC/C(C)=C/CC/C(C)=C/Cc1c(C)n(O)c2ccccc2c1=O [AURACHIN C] | 1.8 µg/mL (≈ 4.74 µM) | 0.0009 µg/mL (≈ 0.00237 µM) | 0.026 µg/mL (≈ 0.0685 µM) | 0.016 µg/mL (≈ 0.0422 µM) |  |  |
| CC(C)=CCC/C(C)=C/CC/C(C)=C/Cc1c(C)[nH]c2ccccc2c1=O [AURACHIN D] | 1.3 µg/mL (≈ 3.58 µM) | 0.25 µg/mL (≈ 0.688 µM) | 0.37 µg/mL (≈ 1.02 µM) | 0.018 µg/mL (≈ 0.0495 µM) |  |  |
| CC(C)=CCC/C(C)=C/CC/C(C)=C/Cc1c(C)n2c(=O)[nH]c3cccc(c1=O)c32 [AURACHIN E] | 25 µg/mL (≈ 61.8 µM) | 0.0004 µg/mL (≈ 0.000989 µM) | 0.013 µg/mL (≈ 0.0321 µM) | 1.1 µg/mL (≈ 2.72 µM) | inactive |  |
| CCN(CC)CCCC(C)Nc1ccnc2cc(Cl)ccc12 (stereo not drawn) [CHLOROQUINE] | 14 µg/mL (≈ 43.8 µM) |  |  | > 8.1 µg/mL |  | 2.8 mg/kg |
